Laboratory results published in PubChem BioAssay AID493226 (Broad Institute, 2011).
Several values for one entry are separate records, joined by “and”; a condition that tells them apart may be missing. Equal entries are not always repeated. Records with an inconclusive call do not appear. Activity calls are given as the source filed them.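 The calls were made as follows: active = every repeat test active, with falling cell-viability signal and fitted midpoint potency at most ten times the top dose; inconclusive = tests disagree, flat partial drop, or a poor curve fit; inactive = every test flat, too weak, or rising.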

Experiments:
[1] = growth inhibition of HMLE_shECad stem-like cells, dose response, cell-based, luminescence, dry powder, set 2 (AID 493226); details: HMLE_shECad viability, CellTiter-Glo luminescence, 72 h; at 30 µM (top of the series)
Outline: (§1)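 Material: HMLE cells with stable E-cadherin knockdown (HMLE_shECad), EMT-induced CSC model; Amount: 2000 cells/well; Medium: serum-free CSC screening medium; Dosing: 100 nL compound per well by pin transfer; Schedule: ≥4 h attachment, ~72 h compound exposure, 37 °C; Technique: CellTiter-Glo luminescence.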

[2] = tested on: HMLE_shECad viability, CellTiter-Glo luminescence, 72 h; assay: as above
Outline: as §1

SMILES	activity change, negative = inhibition [1]	AC50 [2]
COc1cc(/C=C/C(=O)NC2=NCCS2)cc(OC)c1OC	0.693% (inactive)	
O=C(COc1ccc(Cl)cc1Cl)N/N=C/c1ccc[nH]1		2.38 µM and 3.33 µM
O=C(N/N=C/c1ccc[nH]1)C1Cc2ccccc2O1 (stereo not given)	12.7% (inactive)	
CC(C)c1ccc(/C=C/C(=O)NC2=NCCS2)cc1		0.839 µM
O=C(COc1c(Cl)cc(Cl)cc1Cl)N/N=C/c1ccc[nH]1		1.16 µM
O=C(C#Cc1ccccc1)NC1=NCCS1	3.65% (inactive)	
COc1ccc(OC)c(/C=C/C(=O)NC2=NCCS2)c1	4.36% (inactive)	
CCN(CC)C(=O)/C=C/c1ccc(C(C)C)cc1	-2.71% (inactive)	
Cc1csc(NC(=O)c2ccc(COc3ccccc3)o2)n1		1.18 µM
O=C(COc1ccc(Cl)cc1Cl)N/N=C/c1ccco1	-7.8% (inactive)	
O=C(CCc1ccccc1)NC1=NCCS1	-2.41% (inactive)	
COc1ccc(/C=C/C(=O)NC2=NCCS2)c(OC)c1		9.45 µM
O=C(COc1ccccc1F)N/N=C/c1ccc[nH]1	3.8% (inactive)	
O=C(O)c1ccc(COc2ccccc2)o1	-1.91% (inactive)	
NNC(=O)COc1ccc(Cl)cc1Cl	-13% (inactive)	
O=C(COc1cc(Cl)ccc1Cl)N/N=C/c1ccc[nH]1		3.39 µM
O=C(NC1=NCCS1)c1cc2ccccc2[nH]1	-16.7% (inactive)	
O=C(/C=C/c1ccc(Cl)c(Cl)c1)NC1=NCCS1	8.35% (inactive)	
O=C(N/N=C/c1ccc[nH]1)c1cc2ccccc2o1		6.33 µM
O=C(COc1ccc(F)cc1Cl)N/N=C/c1ccc[nH]1		8.88 µM

SMILES	activity change, negative = inhibition [1]	AC50 [2]
Cc1c(C(=O)NC2=NCCS2)oc2ccccc12	-22.6% (inactive)	
Cc1ccccc1/C=C/C(=O)NC1=NCCS1	-11.7% (inactive)	
O=C(NC1CCCC1)c1ccc(COc2ccccc2)o1	-15.7% (inactive)	
CCNC(=O)/C=C/c1ccc(C(C)C)cc1	0.062% (inactive)	
Cc1ccccc1NCC(=O)N/N=C/c1ccc[nH]1	-14.1% (inactive)	
CC(C)c1ccc(/C=C/C(=O)O)cc1	4.33% (inactive)	
CC(C)(C)c1ccc2c(c1)OC(C(=O)N/N=C/c1ccc[nH]1)CO2 (stereo not given)		2.52 µM and 2.79 µM
CC(=O)Oc1ccc(/C=C/C(=O)NC2=NCCS2)cc1	-16.2% (inactive)	
O=C(COc1ccc(Cl)cc1Cl)N/N=C/c1cccs1	-4.9% (inactive)	
O=C(COc1ccc(Cl)cc1)N/N=C/c1ccc[nH]1		22.5 µM
C/C(=N\NC(=O)COc1ccc(Cl)cc1Cl)c1ccc[nH]1	-10.8% (inactive)	
O=C(COc1ccc(Cl)cc1Cl)N/N=C/c1cnc[nH]1	3.31% (inactive)	
O=Cc1ccc[nH]1	-5.79% (inactive)	
CC(C)c1ccc(/C=C/C(=O)Nc2ccccc2)cc1		3.44 µM
Cc1ccc(/C=N/NC(=O)COc2ccc(Cl)cc2Cl)[nH]1		14.3 µM
Cc1cc(C)c(/C=N/NC(=O)COc2ccc(Cl)cc2Cl)[nH]1		12.6 µM
Cc1cc(Cl)ccc1OCC(=O)N/N=C/c1ccc[nH]1		2.89 µM
Cc1csc(NC(=O)/C=C/c2ccc(C(C)C)cc2)n1		3.29 µM
O=C(/C=C/c1cc(Cl)ccc1Cl)NC1=NCCS1	-13.1% (inactive)	
CN(C)c1ccc(/C=C/C(=O)NC2=NCCS2)cc1		27.3 µM
